{"data": "Measurements pooled from the literature", "target": "Dual specificity mitogen-activated protein kinase kinase 3 (MAP2K3, Homo sapiens, UniProt P46734)", "Residues used in one study (P46734 1-347)": "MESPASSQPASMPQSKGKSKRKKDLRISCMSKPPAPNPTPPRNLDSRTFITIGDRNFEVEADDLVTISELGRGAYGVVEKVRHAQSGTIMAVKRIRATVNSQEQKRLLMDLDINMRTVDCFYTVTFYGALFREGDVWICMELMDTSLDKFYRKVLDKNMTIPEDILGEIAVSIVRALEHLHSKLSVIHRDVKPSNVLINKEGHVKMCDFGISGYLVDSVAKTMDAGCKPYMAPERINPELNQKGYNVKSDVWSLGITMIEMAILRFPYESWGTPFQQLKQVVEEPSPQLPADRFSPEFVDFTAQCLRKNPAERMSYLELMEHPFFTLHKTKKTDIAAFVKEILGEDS"}
{"SMILES": "CC1=C(C#N)[C@@H](c2ccc3[nH]nc(C)c3c2)C(C#N)=C(c2ccc(Cl)cc2)N1", "effect on": "cell-free assay", "technique": "competition with immobilised ligand", "tested at": "1 µM", "remaining binding [%]": 53.5}
{"SMILES": "COc1ncc2cc3ccccc3nc2c1C#N", "effect on": "cell-free assay", "technique": "competition with immobilised ligand", "tested at": "5 µM", "remaining binding [%]": 74}
{"SMILES": "Nc1cnc(N2CCc3cc(S(=O)(=O)Nc4c(F)cc(Cl)cc4F)cc(N4CCCC4=O)c32)nc1", "effect on": "cell-free assay", "technique": "competition with immobilised ligand", "tested at": "1 µM", "remaining binding [%]": 100}
{"SMILES": "CNC(=O)[C@@H]1CC[C@@H](n2c(-c3ccc4cnccc4c3)nc3ccc(C(=O)NCc4cccc(C(N)=O)c4)cc32)C1", "effect on": "binding", "technique": "competition with immobilised ligand", "tested at": "1 µM", "remaining binding [%]": 98}
{"SMILES": "CC1CCCN1c1nccc(-c2cnn3ncccc23)n1 (stereo not shown)", "effect on": "binding", "tested at": "1 µM", "remaining binding [%]": 84}
{"SMILES": "O=C(NCCCN1CCOCC1)c1ccc(Nc2nccc(-c3cc4ccccc4s3)n2)cc1", "effect on": "binding", "technique": "competition with immobilised ligand", "tested at": "1 µM", "remaining binding [%]": 47}
{"SMILES": "C=CC(=O)N1CCC(C(=O)NCC(=O)N2CCN(c3nc(-c4cnc(N)nc4C(F)F)nc(N4CCOCC4)n3)CC2)CC1", "effect on": "binding", "technique": "competition with immobilised ligand", "tested at": "1 µM", "remaining binding [%]": 59}
{"SMILES": "CO[C@@H](C)c1c(Nc2ccc([C@H](N(C)C(=O)C3CCS(=O)(=O)CC3)C(F)(F)F)cc2)cnc2cc(Cl)nn12", "effect on": "cell-free assay", "technique": "competition with immobilised ligand", "tested at": "1 µM", "remaining binding [%]": 93}
{"SMILES": "O=C(NCCCN1CCOCC1)c1ccc(Nc2ncc(Cl)c(-c3ccc(Cl)s3)n2)cc1", "effect on": "binding", "technique": "competition with immobilised ligand", "tested at": "1 µM", "remaining binding [%]": 51}
{"SMILES": "FC(F)(F)Oc1cccc(-c2cnc3ccc(-c4ccncc4)nn23)c1", "effect on": "cell-free assay", "technique": "competition with immobilised ligand", "tested at": "5 µM", "remaining binding [%]": 35}
{"SMILES": "CN(C)c1nccc(-c2cnn3ncccc23)n1", "effect on": "binding", "tested at": "1 µM", "remaining binding [%]": 51}
{"SMILES": "FC(F)(F)c1ccc2c(c1)nc(-c1cccnc1)n2C1CC1", "effect on": "cell-free assay", "technique": "competition with immobilised ligand", "tested at": "1 µM", "remaining binding [%]": 100}
{"SMILES": "Cc1cnn2ncc(-c3ccnc(N(C)C)n3)c2c1", "effect on": "binding", "tested at": "1 µM", "remaining binding [%]": 83}
{"SMILES": "N#CC1(c2ccccn2)CCN(Cc2cc(C(=O)N3CCCC3)c(=O)n3ccccc23)CC1", "effect on": "cell-free assay", "technique": "competition with immobilised ligand", "tested at": "1 µM", "remaining binding [%]": 81}
{"SMILES": "C[C@H]1CCN(c2nccc(-c3cnn4ncccc34)n2)C1", "effect on": "binding", "tested at": "1 µM", "remaining binding [%]": 69}
{"SMILES": "O=C(NCC1CCOCC1)c1n[nH]cc1NC(=O)c1c(F)cccc1F", "effect on": "binding", "technique": "competition with immobilised ligand", "tested at": "1 µM", "remaining binding [%]": 64}
{"SMILES": "COc1ccnn2ncc(-c3ccnc(N(C)C)n3)c12", "effect on": "binding", "tested at": "1 µM", "remaining binding [%]": 71}
{"SMILES": "O=C(c1ccc(Nc2ncc(Cl)c(-c3cc4ccccc4s3)n2)cc1)N1CCC(N2CCCC2)CC1", "effect on": "binding", "technique": "competition with immobilised ligand", "tested at": "1 µM", "remaining binding [%]": 43}
{"SMILES": "CN(C)c1nccc(-c2cnc3ncccn23)n1", "effect on": "binding", "tested at": "1 µM", "remaining binding [%]": 78}
{"SMILES": "C[C@@H](c1ccc(-n2cnc3c(N)ncnc32)cc1)N1CCc2nn(C)c(Cc3ccccc3)c2C1=O", "effect on": "binding", "technique": "competition with immobilised ligand", "tested at": "0.1 µM", "remaining binding [%]": 63}
{"SMILES": "CN(C)c1ncnc(-c2ccc3nc(Nc4cc(CN5CCN(C(=O)CC(F)(F)F)CC5)ccn4)[nH]c3c2)c1Cl", "effect on": "cell-free assay", "technique": "competition with immobilised ligand", "tested at": "1 µM", "remaining binding [%]": 73}
{"SMILES": "N[C@@H]1CCN(c2nccc(-c3cnn4ncccc34)n2)C1", "effect on": "binding", "tested at": "1 µM", "remaining binding [%]": 59}
